Shown are actives, neighbours in structure and some others; about 5.4% of the full set was active somewhere.
Ecoli WT expand: E. coli BW25113 growth inhibition, expanded screen; actives 0.15% (n = 98,000); growth inhibition, % at 100 µM; OD600 absorbance;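 active = growth inhibition above about 50% at one test dose, limit read from the data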;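 also: growth measured after 20 h incubation at 37 °C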
PLAP act: human PLAP activation; P05187; purified PLAP enzyme, luminescent substrate read-out; stronger effect = higher value; activation fold at 20 µM; actives 1.2% (n = 96,000); in the data active = activation fold above about 2
Target sequence (P05187 whole entry, looked up): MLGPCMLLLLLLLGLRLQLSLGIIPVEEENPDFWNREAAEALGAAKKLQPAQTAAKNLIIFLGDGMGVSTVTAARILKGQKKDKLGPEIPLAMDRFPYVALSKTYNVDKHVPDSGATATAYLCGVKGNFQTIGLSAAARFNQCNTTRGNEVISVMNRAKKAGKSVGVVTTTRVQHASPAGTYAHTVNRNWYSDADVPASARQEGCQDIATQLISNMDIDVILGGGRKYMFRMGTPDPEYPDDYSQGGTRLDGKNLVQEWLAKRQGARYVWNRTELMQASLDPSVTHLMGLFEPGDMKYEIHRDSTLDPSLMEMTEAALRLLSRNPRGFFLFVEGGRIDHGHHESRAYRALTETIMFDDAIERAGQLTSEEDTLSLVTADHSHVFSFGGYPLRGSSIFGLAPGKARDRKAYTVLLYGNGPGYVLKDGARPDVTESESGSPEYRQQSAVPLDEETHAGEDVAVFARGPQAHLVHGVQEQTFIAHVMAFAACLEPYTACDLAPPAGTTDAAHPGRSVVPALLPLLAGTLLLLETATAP
PostGolgi ctrl: growth of the yeast control strain, post-Golgi counter-screen. AID 738. efflux-deficient yeast background strain, growth absorbance A615, 16 h. inhibition, % at 10 µM. actives 5% (n = 98,000)
PostGolgi yeast: growth inhibition of a yeast mutant, post-Golgi transport screen; post-Golgi transport phenotypic cell assay; inhibition, % at 10 µM; actives 0.9% (n = 98,000); AID 739;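 also: yeast cells grown in 1536-well plates; yeast grown about 18 h at 30C before absorbance read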
tolC growth inh: growth inhibitors of E. coli BW25113 tolC mutant | OD615 | growth inhibition, % at 10 µM (by protocol) | actives 2.2% (n = 65,000) | AID 573;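 active = growth inhibition at or above a cutoff equal to the mean over every tested compound plus 3 SD, cut at about 60% in these data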;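 also: growth measured after 20 h incubation at 37 °C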
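signal = optical density read at 615 nm | test system = E. coli ΔtolC::kan strain BW25113 | timing = 20 h compound exposure of bacteria at 37 °C | buffer or medium = LB medium plus 50 µg/mL kanamycin | compound dosing = 10 µM final, single dose | evaluation = % inhibition of E. coli growth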
HePTP inh: inhibitors of human HePTP phosphatase; recombinant HePTP phosphatase activity, OD absorbance; inhibition, % at 20 µM; actives 0.64% (n = 110,000); in the data active = inhibition above about 50%;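 also: plate controls were vehicle for no effect and reference inhibitor for full effect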
Active calls of the source: *; nt = not tested or not shown. Rule as the data show it, unless noted: active = inhibition above about 30%; inactive = the rest.

SMILES | Ecoli WT expand | PLAP act | PostGolgi ctrl | PostGolgi yeast | tolC growth inh | HePTP inh
CCC(C)(C)n1nnnc1CN1CCC(c2nc3ccc(C)cc3[nH]2)CC1 | 5 | 2.3* | 1 | 2 | 4 | 2
N#Cc1nc(COc2ccc(-c3ccccc3)cc2)oc1NCCCN1CCOCC1 | 15 | 1.7 | 16 | 78* | 35 | 10
CN=C(Nc1ccccc1)SC1CC(=O)N(c2ccc(C(=O)OC)cc2)C1=O (stereo not drawn) | -7 | 1.2 | 37* | 5 | nt | nt
CCOC(=O)C(NC(=O)c1ccccc1)(N1CCCC1=O)C(F)(F)F (stereo not drawn) | -2 | 1.5 | -11 | 0 | -16 | -6
CCOC(=O)CSc1nc2cc(C(=O)NCc3ccco3)ccc2c(=O)n1C1CCCCC1 | 0 | 0.9 | 45* | -7 | -3 | 10
Cc1nn(-c2ccc(Cl)c(Cl)c2Cl)c(=O)c2ccccc12 | -10 | 0.8 | 29 | -9 | nt | nt
CCN(CC)c1nc(C)nc2c1cnn2CCc1ccccc1 | 11 | 1.6 | 16 | 2 | nt | nt
N#CC(C#N)=NNc1ccc(O)c(C(=O)O)c1 | nt | nt | nt | nt | nt | 69*
Cc1cc(-c2ccccc2C(=O)O)on1 | 1 | 1 | 12 | -6 | -14 | 10
CCn1cc(C(=O)O)c(=O)c2cc3c(cc21)OCO3 | nt | nt | nt | nt | 100* | nt
CCCCOc1ccc(C(=O)N2c3ccccc3CC2C)cc1 (stereo not drawn) | nt | nt | nt | nt | nt | 104*
O=C(Nc1cc(C(F)(F)F)ccc1-n1cncn1)c1ccc(-c2ccccc2)cc1 | -19 | 0.9 | 13 | 76* | nt | nt
Cc1ccc(-c2ccccc2)n1-c1ccc(Cl)c(C(=O)O)c1 | nt | nt | nt | nt | nt | -9
Cc1ccc(C2N(c3ccc(Cl)c(Cl)c3)C(=O)C3CCCN32)o1 (stereo not drawn) | 21 | 0.9 | 1 | 40* | 2 | 8
COc1ccc2[nH]c3c(NCCN(C(C)C)C(C)C)ncnc3c2c1 | 12 | 1.5 | 5 | 2 | -6 | -2
CCc1nn2c(N3CCOCC3)cc(C)nc2c1-c1ccc(F)cc1 | 0 | 1 | 45* | -4 | 12 | 7
O=C(Nc1ccc(Cl)cc1)N1CCC(c2nc(-c3ccc(F)cc3)no2)CC1 | -1 | 1.3 | 28 | -3 | 72* | 4
CCCc1cc(=O)[nH]c(SCC(=O)NC(=O)OCC)n1 | 9 | 1 | -4 | -3 | 11 | 3
CC1CCN(c2nc3c(c(=O)[nH]c(=O)n3C)n2Cc2ccccc2Cl)CC1 | -9 | nt | 40* | -1 | 10 | 1
O=C(COc1ccc2ccccc2c1)NC1CC1 | 9 | 0.8 | -5 | 3 | nt | nt
O=C(N/N=C/c1ccc(-c2ccccc2[N+](=O)[O-])o1)c1ccc([N+](=O)[O-])cc1 | nt | nt | nt | nt | nt | -18
Clc1ccc(C2=Nn3c(nnc3-c3n[nH]c4c3CCC4)SC2)cc1Cl | 11 | nt | 38* | 14 | 99* | 5
CC(C)(C)c1nnc(NC(=O)CSc2nnnn2-c2ccccc2)s1 | nt | nt | nt | nt | nt | 1
CCN(CC)S(=O)(=O)c1cccc2nsnc12 | 7 | 1 | 49* | 1 | 5 | -1
COc1ccc(-n2nc3cc(C)c(N)cc3n2)cc1 | nt | nt | nt | nt | nt | 3
SMILES | Ecoli WT expand | PLAP act | PostGolgi ctrl | PostGolgi yeast | tolC growth inh | HePTP inh
O=C1N=c2ccccc2=C1c1sc(Nc2ccc(O)cc2)nc1O | nt | nt | nt | nt | nt | 104*
O=C1c2cccc3c(O)ccc(c23)C(=O)N1Cc1ccccc1 | -2 | 0.8 | 23 | 30* | nt | nt
O=C(Cn1cc2c(n1)CCCCC2)Nc1c(F)c(F)cc(F)c1F | 5 | 0.9 | 12 | -2 | nt | nt
O=C1NC(=S)N/C1=C/c1ccc(-c2cc(C(=O)O)ccc2Cl)o1 | nt | nt | nt | nt | nt | 104*
COc1ccc(S(=O)(=O)CCC(=O)NCCc2ccc(C)cc2)cc1 | 2 | 1.6 | -1 | -2 | nt | nt
CN1CC2(C)CN(C(c3ccccc3)c3ccccc3)CC(C)(C1)C2O (stereo not drawn) | 0 | 0.9 | -2 | -2 | 20 | 0
O=S(=O)(Nc1ccc(N2CCCCC2)cc1)c1cccs1 | 10 | 1.2 | 6 | -4 | 14 | 7
COc1ccc(Nc2ncnc3c2cnn3-c2cccc(C)c2)cc1OC | nt | nt | nt | nt | -11 | 3
CCOC(=O)CSc1nc2ccccc2c(=O)n1CC1CCC(C(=O)NCc2ccco2)CC1 (stereo not drawn) | -8 | 1.2 | 36* | 2 | 8 | -2
OCc1nc2ccccc2n1CC(O)Cn1ccc2ccccc21 (stereo not drawn) | 2 | 1.9 | 5 | -5 | -5 | 0
COc1cc(S(=O)(=O)N2CCC(O)(c3cccc(C(F)(F)F)c3)CC2)ccc1-n1cnnn1 | -10 | 0.8 | 3 | -10 | 100* | 9
COC(=O)c1ccc(Oc2nc(N3CCCCC3)nc(N3CCOCC3)n2)cc1 | -5 | 1 | 8 | -12 | 66* | 3
O=C(NCC1CCCO1)c1coc2nc3ccccc3nc12 (stereo not drawn) | -5 | 1.8 | -2 | 15 | 3 | -8
CC(C)CNc1cc(=O)n(C)c(=O)n1C | 9 | 0.8 | 48* | 6 | -15 | 4
CC1CC(C)CN(C(=O)CSc2nc(Cc3cccs3)nc3ccccc23)C1 (stereo not drawn) | -13 | 1.5 | 18 | 17 | nt | nt
CC(C)(NCc1ccccc1Cl)C(=O)O | nt | nt | nt | nt | -25 | 4
COc1c(OC(C)=O)ccc(/C=C/c2ccc3ccccc3n2)c1[N+](=O)[O-] | -16 | 1.3 | 73* | -2 | nt | nt
Cc1cccc(OCC(=O)NNC(=O)CSc2ncc(C#N)c(N)n2)c1 | 17 | 2* | 4 | 0 | nt | nt
C=C(C)CN1C(=O)C(O)(CC(=O)c2ccc3c(c2)OCCO3)c2ccccc21 (stereo not drawn) | 3 | 1.1 | 41* | -10 | 16 | 4
Cc1ccc(S(=O)(=O)NCC(=O)N2CCCC2)cc1 | 8 | 0.9 | 2 | 20 | nt | nt
Cc1ccc(S(=O)(=O)/N=C(\c2ccccc2)N(C)S(=O)(=O)c2ccc(C)cc2)cc1 | -13 | 0.9 | 15 | -8 | nt | nt
O=C1CC(c2cc(Br)ccc2F)c2cc3c(cc2N1)CCC3 (stereo not drawn) | -7 | 1 | 35* | 2 | nt | nt
Cn1c(CNc2ccc(Cl)cc2)nnc1SCc1ccccc1 | 11 | 0.7 | 96* | 105* | 19 | 2
O=C(Nc1ccc(CN2CCOCC2)cc1)c1ccc(-c2ccc(Br)cc2)o1 | -14 | 1.5 | 60* | 0 | 100* | 6
O=C(N/N=C/c1ccc(Br)cc1)c1ccccc1-n1cccc1 | -4 | 1 | 31* | -1 | nt | nt
CN(C(=O)COC(=O)CNS(=O)(=O)/C=C/c1ccccc1)C1CCS(=O)(=O)C1 (stereo not drawn) | 0 | 1 | 10 | -1 | -11 | 2
COc1ccc(C2CC(c3ccc(OC)cc3)n3nc(NC(=O)c4ccco4)nc3N2)cc1 (stereo not drawn) | -4 | 1.8 | 31* | 5 | 43 | -7
O=c1oc2c3c4c(cc2c(C(F)(F)F)c1CCN1CCOCC1)CCCN4CCC3 | -2 | 1.3 | 20 | 5 | 16 | 4
CC1CCc2nn(CC(=O)NCCC3=CCCCC3)cc2C1 (stereo not drawn) | 8 | 1 | 37* | -5 | 8 | 2
NS(=O)(=O)c1ccc(NC(=O)/C(=C\c2ccc([N+](=O)[O-])cc2)NC(=O)c2ccccc2)cc1 | nt | nt | nt | nt | nt | 7
